ChEMBL document CHEMBL4371041, “Synthesis and evaluation of thieno[3,2-d]pyrimidine derivatives as novel FMS inhibitors” (Bioorg Med Chem Lett, 2019)

Experiments:
[1] = molecular target: Hepatocyte growth factor receptor (Homo sapiens) (UniProt P08581); experiment: Inhibition of recombinant human N-terminal His6-tagged Met (974 to end residues) expressed in baculovirus infected Sf21 insect cells at 1 uM using KKKSPGEYVNIEFG as substrate in presence of [gamma-33P]-ATP or [gamma-32P]-ATP relative to control
[2] = system: MDA-MB-231; experiment: Antiinvasive activity against human MDA-MB-231 cells after 72 hrs by luciferase reporter-based matrigel-coated transwell assay; type: functional, cell-based
In short: (§1)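 Invasion of luciferase-expressing MDA-MB-231 cells assessed in a system including RAW264.7 mouse macrophages, across a dose range including 1 μM; invasion read by luciferase signal relative to untreated control.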

[3] = molecular target: Epidermal growth factor receptor (Homo sapiens) (UniProt P00533); experiment: Inhibition of recombinant human N-terminal GST-tagged EGFR (696 to end residues) expressed in baculovirus infected Sf21 insect cells at 1 uM using Angiotensin2 peptide as substrate in presence of [gamma-33P]-ATP or [gamma-32P]-ATP relative to control
[4] = molecular target: Aurora kinase B/Inner centromere protein (Homo sapiens) (UniProt Q96GD4+Q9NQS7); experiment: Inhibition of recombinant human full length C-terminal His6-tagged Aurora B/N-terminal GST-tagged INCENP (821 to end residues) expressed in baculovirus infected Sf21 insect cells at 1 uM in presence of [gamma-33P]-ATP or [gamma-32P]-ATP relative to control
[5] = molecular target: Proto-oncogene tyrosine-protein kinase Src (Homo sapiens) (UniProt P12931); experiment: Inhibition of recombinant human N-terminal His6-tagged Src (1 to 530 residues) expressed in baculovirus infected Sf21 insect cells at 1 uM in presence of [gamma-33P]-ATP or [gamma-32P]-ATP relative to control
[6] = system: NFS-60; experiment: Growth inhibition of mouse NFS60 cells after 72 hrs by CellTiter96 AQueous one solution cell proliferation assay; type: functional; details: NFS-60, 72 h
[7] = molecular target: Vascular endothelial growth factor receptor 2 (Homo sapiens, UniProt P35968); experiment: Inhibition of recombinant human N-terminal His6-tagged KDR (790 to end residues) expressed in baculovirus infected Sf21 insect cells at 1 uM using MBP as substrate in presence of [gamma-33P]-ATP or [gamma-32P]-ATP relative to control
[8] = Half life in CD-1 mouse at 3 mg/kg, iv; type: ADME, organism-based; details: in vivo
[9] = system: MDA-MB-231; experiment: Growth inhibition of human MDA-MB-231 cells at 5 uM after 24 hrs by MTS assay relative to control; type: functional; details: MDA-MB-231, 24 h, read-out: GI
[10] = molecular target: Voltage-gated inwardly rectifying potassium channel KCNH2 (Homo sapiens, UniProt Q12809); experiment: Displacement of Tracer Red from human ERG by fluorescence polarization assay
[11] = Half life in CD-1 mouse at 10 mg/kg, po; type: ADME, organism-based; details: in vivo
[12] = molecular target: T1, Fibroblast growth factor receptor 1 (Homo sapiens, UniProt P11362); experiment: Inhibition of recombinant human N-terminal GST-tagged FGFR1 (456 to 765 residues) expressed in baculovirus infected Sf21 insect cells at 1 uM using IGF-IRtide (12-527) as substrate in presence of [gamma-33P]-ATP or [gamma-32P]-ATP relative to control
[13] = molecular target: Tyrosine-protein kinase JAK3 (Homo sapiens) (UniProt P52333); experiment: Inhibition of recombinant human N-terminal His6-tagged JAK3 (781 to end residues) expressed in baculovirus infected Sf21 insect cells at 1 uM using JAK3tide as substrate in presence of [gamma-33P]-ATP or [gamma-32P]-ATP relative to control
[14] = molecular target: Tyrosine-protein kinase ABL1 (Homo sapiens) (UniProt P00519); experiment: Inhibition of recombinant human N-terminal His6-tagged Abl (27 to end residues) expressed in baculovirus infected Sf21 insect cells at 1 uM using Abltide as substrate in presence of [gamma-33P]-ATP or [gamma-32P]-ATP relative to control
[15] = system: RAF proto-oncogene serine/threonine-protein kinase (Homo sapiens), P04049 [Y340D,Y341D]; experiment: Inhibition of recombinant human N-terminal GST-tagged c-RAF Y340D/Y341D double mutant (306 to 648 residues) expressed in baculovirus infected Sf21 insect cells at 1 uM using MEK1(K97R) as substrate in presence of [gamma-33P]-ATP or [gamma-32P]-ATP relative to control
[16] = molecular target: Proto-oncogene tyrosine-protein kinase receptor Ret (Homo sapiens) (UniProt P07949); experiment: Inhibition of recombinant human N-terminal GST-tagged Ret (658 to end residues) expressed in baculovirus infected Sf21 insect cells at 1 uM using IFG-1Rtide as substrate in presence of [gamma-33P]-ATP or [gamma-32P]-ATP relative to control
[17] = system: MDA-MB-231; experiment: Antiinvasive activity against human MDA-MB-231 cells at 1 uM after 72 hrs by luciferase reporter-based matrigel-coated transwell assay relative to control; type: functional; in short: as §1
[18] = Clearance in CD-1 mouse at 10 mg/kg, po; type: ADME, organism-based; details: in vivo
[19] = molecular target: Maternal embryonic leucine zipper kinase (Homo sapiens, UniProt Q14680); experiment: Inhibition of recombinant human N-terminal GST-tagged MELK (1 to 340 residues) expressed in baculovirus infected Sf21 insect cells using KKLNRTLSFAEPG as substrate in presence of [gamma-33P]-ATP or [gamma-32P]-ATP
In short: (§2)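 Kinase panel of twenty-eight enzymes; IC50 values determined with ATP at the respective Km of each kinase.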

[20] = Stability in human hepatocytes assessed as parent compound remaining measured after 60 mins; type: ADME, cell-based, Hepatocyte; details: read-out: Stability
[21] = Clearance in CD-1 mouse at 3 mg/kg, iv; type: ADME, organism-based; details: in vivo
[22] = molecular target: Ribosomal protein S6 kinase alpha-1 (Homo sapiens) (UniProt Q15418); experiment: Inhibition of RSK1 (unknown origin) at 1 uM in presence of [gamma-33P]-ATP or [gamma-32P]-ATP relative to control
[23] = Cmax in CD-1 mouse at 10 mg/kg, po; type: ADME, organism-based; design: dose 10 mg/kg, route oral; details: in vivo
[24] = molecular target: T1, Fibroblast growth factor receptor 1; experiment: Inhibition of recombinant human N-terminal GST-tagged FGFR1 (456 to 765 residues) expressed in baculovirus infected Sf21 insect cells using IGF-IRtide (12-527) as substrate in presence of [gamma-33P]-ATP or [gamma-32P]-ATP; in short: as §2
[25] = Tmax in CD-1 mouse at 10 mg/kg, po; type: ADME, organism-based; details: in vivo
[26] = molecular target: RAF proto-oncogene serine/threonine-protein kinase (Homo sapiens, UniProt P04049, Y340D/Y341D); experiment: Inhibition of recombinant human N-terminal GST-tagged c-RAF Y340D/Y341D double mutant (306 to 648 residues) expressed in baculovirus infected Sf21 insect cells using MEK1(K97R) as substrate in presence of [gamma-33P]-ATP or [gamma-32P]-ATP
Sequence of RAF proto-oncogene serine/threonine-protein kinase (P04049 whole entry Y340D/Y341D, the tested form may be a part): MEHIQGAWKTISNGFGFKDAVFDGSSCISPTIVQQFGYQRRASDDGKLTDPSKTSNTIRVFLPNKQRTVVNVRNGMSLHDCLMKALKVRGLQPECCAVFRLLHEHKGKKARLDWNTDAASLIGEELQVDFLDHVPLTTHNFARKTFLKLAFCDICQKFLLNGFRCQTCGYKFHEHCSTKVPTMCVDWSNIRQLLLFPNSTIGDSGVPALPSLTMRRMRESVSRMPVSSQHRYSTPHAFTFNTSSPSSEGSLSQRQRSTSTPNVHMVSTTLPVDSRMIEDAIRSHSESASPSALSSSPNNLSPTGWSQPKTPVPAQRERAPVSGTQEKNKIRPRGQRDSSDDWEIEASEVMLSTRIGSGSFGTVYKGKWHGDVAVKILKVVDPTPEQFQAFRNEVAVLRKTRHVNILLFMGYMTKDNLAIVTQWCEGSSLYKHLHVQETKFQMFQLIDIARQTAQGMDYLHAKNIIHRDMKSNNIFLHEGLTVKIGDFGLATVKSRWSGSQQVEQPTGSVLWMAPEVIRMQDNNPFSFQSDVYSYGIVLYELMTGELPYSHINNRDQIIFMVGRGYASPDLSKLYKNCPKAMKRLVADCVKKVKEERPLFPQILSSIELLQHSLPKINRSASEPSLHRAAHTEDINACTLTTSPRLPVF

Sequence of RAF proto-oncogene serine/threonine-protein kinase (Homo sapiens), P04049 [Y340D,Y341D] (P04049 whole entry Y340D/Y341D, the tested form may be a part): as above
Sequence of Ribosomal protein S6 kinase alpha-1 (Homo sapiens) (Q15418 whole entry): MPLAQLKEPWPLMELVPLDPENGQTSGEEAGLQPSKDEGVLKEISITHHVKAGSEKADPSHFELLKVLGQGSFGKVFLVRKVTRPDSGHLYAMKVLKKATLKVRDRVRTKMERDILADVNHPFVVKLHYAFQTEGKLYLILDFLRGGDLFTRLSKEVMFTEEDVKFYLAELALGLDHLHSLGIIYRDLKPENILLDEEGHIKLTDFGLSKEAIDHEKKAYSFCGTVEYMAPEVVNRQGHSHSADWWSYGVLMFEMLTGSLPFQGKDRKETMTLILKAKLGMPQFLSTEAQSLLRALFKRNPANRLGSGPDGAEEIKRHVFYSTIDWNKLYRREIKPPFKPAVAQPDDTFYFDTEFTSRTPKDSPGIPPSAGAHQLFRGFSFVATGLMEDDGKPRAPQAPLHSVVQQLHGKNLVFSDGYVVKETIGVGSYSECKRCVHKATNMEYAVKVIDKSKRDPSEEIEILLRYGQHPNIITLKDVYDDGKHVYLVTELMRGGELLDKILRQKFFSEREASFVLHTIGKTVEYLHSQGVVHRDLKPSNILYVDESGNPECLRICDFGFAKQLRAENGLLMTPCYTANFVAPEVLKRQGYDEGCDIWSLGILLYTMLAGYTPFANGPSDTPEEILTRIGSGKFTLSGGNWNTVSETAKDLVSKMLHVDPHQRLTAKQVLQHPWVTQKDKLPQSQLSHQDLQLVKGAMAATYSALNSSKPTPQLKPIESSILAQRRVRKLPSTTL
Sequence of Epidermal growth factor receptor (Homo sapiens) (P00533 whole entry): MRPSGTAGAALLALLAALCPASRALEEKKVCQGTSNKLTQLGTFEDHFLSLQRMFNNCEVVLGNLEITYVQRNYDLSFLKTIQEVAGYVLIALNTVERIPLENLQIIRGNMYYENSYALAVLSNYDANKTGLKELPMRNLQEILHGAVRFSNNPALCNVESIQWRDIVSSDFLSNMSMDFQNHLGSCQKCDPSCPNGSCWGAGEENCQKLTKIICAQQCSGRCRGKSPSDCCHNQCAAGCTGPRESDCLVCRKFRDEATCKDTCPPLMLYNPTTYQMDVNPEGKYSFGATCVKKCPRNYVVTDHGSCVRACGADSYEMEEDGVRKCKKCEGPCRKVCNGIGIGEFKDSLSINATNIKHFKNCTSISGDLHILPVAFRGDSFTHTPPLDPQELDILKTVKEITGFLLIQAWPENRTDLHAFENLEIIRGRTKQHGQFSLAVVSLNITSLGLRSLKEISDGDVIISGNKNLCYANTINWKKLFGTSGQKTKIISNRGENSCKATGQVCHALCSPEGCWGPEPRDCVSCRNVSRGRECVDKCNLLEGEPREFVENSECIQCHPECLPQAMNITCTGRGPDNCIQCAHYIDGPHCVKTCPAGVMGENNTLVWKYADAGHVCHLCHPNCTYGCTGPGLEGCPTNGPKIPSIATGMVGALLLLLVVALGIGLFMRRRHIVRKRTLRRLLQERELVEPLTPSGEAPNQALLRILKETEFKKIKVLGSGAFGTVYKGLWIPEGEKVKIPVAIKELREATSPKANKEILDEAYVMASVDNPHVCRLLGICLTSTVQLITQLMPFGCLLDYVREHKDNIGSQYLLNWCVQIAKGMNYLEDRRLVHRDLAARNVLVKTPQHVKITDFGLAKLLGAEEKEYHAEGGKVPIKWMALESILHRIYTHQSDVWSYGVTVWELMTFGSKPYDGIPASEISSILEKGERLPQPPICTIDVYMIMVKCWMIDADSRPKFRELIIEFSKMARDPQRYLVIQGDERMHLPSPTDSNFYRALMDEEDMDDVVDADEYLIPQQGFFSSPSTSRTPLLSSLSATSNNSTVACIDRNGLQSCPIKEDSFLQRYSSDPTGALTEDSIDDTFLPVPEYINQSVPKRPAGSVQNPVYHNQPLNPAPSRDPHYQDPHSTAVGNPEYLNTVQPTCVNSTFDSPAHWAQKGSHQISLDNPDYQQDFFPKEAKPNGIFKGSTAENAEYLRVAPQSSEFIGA
Sequence of Vascular endothelial growth factor receptor 2 (P35968 whole entry): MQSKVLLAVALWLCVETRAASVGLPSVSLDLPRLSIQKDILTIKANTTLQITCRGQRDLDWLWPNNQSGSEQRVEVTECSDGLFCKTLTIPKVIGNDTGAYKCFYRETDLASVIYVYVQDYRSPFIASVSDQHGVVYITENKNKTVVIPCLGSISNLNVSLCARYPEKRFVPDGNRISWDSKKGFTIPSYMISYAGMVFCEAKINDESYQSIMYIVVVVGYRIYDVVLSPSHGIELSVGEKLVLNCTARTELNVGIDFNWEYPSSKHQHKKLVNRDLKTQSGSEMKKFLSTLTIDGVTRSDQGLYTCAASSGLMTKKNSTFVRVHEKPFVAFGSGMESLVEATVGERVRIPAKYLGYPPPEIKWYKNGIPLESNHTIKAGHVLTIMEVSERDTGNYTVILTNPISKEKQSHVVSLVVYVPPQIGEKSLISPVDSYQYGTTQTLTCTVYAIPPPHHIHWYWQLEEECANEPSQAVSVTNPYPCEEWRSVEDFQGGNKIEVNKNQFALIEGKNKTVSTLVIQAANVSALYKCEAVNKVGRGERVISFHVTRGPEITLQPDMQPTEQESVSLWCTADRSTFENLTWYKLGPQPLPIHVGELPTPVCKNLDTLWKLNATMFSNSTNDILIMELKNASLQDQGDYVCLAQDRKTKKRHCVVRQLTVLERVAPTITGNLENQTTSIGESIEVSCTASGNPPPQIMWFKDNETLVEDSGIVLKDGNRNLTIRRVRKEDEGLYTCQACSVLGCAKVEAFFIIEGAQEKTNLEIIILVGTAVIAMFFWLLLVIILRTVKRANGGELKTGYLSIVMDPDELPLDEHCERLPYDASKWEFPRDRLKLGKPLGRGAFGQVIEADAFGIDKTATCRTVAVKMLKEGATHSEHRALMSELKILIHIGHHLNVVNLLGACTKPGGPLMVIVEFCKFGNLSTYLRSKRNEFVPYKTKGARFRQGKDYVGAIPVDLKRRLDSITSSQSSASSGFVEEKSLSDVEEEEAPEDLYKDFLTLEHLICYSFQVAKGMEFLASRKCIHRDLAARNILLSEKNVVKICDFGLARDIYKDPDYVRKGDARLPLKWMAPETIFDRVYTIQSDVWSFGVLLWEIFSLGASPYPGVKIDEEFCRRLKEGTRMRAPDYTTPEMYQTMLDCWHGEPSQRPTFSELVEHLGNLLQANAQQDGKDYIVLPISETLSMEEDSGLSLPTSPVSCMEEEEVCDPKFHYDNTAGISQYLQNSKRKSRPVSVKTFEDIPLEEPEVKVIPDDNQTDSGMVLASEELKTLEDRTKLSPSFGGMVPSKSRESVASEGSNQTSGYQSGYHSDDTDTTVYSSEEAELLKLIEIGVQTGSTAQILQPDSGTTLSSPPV

## Cc1cccc(Cn2nc(C)c3c(NC(=O)c4csc5c(N)ncnc45)cccc32)n1
[1]
  inhibition: -9%
[2]
  Activity: Dose-dependent effect
[3]
  inhibition: -2%
[4]
  inhibition: -3%
[5]
  inhibition: 4%
[6]
  GI50: 0.08 µM
[7]
  inhibition: > 60%
[8]
  half-life: 1.6 h
[9]
  inhibition of growth at 5 µM: 20%
[10]
  IC50: > 50 µM
[11]
  half-life: 2.6 h
[12]
  inhibition: > 60%
[13]
  inhibition: 6%
[14]
  inhibition: 35%
[15]
  inhibition: > 60%
[16]
  inhibition: -2%
[17]
  Activity: 67%
[18]
  CL/F: 33.3 mL/min/kg
[19]
  IC50: 0.258 µM
[20]
  remaining at 1 h: 87%
[21]
  clearance: 15 mL/min/kg
[22]
  inhibition: 14%
[23]
  Cmax: 900 ng/mL
[24]
  IC50: 0.145 µM
[25]
  Tmax: 2 h
[26]
  IC50: 0.08 µM
